According to ChEMBL document CHEMBL4480400, “Development of an N-Acyl Amino Acid That Selectively Inhibits the Glycine Transporter 2 To Produce Analgesia in a Rat Model of Chronic Pain” (J Med Chem, 2019):

Assays:
[1] = Ratio of drug uptake in Sprague-Dawley rat brain to plasma at 27.5 mg/kg, ip after 24 hrs by UPLC analysis; type: ADME, organism-based; settings: read-out: BPR
Method in brief: (§1)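 Male Sprague-Dawley rats (250–306 g) got one ip dose of a suspension (10% v/v DMSO, 1% solutol HS-15 in 50 mM PBS, pH 7.4). Terminal cardiac-puncture heparinised plasma and whole brain were sampled over 24 h, n=3 rats per time point. Samples were extracted by protein precipitation and read by UPLC-MS/MS in positive ESI MRM with a diazepam internal standard. Parameters are non-compartmental; the time-averaged B/P comes from AUC0-24h.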

[2] = Ratio of drug uptake in Sprague-Dawley rat brain to plasma at 27.5 mg/kg, ip after 1 hr by UPLC analysis; type: ADME, organism-based; settings: read-out: BPR; method in brief: as §1
[3] = biological target: T1, Alpha-2A adrenergic receptor (Homo sapiens) (UniProt P08913); experiment: Displacement of [3H]RX821002 from recombinant human alpha2A adrenoceptor at 10 uM after 60 mins by scintillation counting relative to control
T1 sequence (whole entry): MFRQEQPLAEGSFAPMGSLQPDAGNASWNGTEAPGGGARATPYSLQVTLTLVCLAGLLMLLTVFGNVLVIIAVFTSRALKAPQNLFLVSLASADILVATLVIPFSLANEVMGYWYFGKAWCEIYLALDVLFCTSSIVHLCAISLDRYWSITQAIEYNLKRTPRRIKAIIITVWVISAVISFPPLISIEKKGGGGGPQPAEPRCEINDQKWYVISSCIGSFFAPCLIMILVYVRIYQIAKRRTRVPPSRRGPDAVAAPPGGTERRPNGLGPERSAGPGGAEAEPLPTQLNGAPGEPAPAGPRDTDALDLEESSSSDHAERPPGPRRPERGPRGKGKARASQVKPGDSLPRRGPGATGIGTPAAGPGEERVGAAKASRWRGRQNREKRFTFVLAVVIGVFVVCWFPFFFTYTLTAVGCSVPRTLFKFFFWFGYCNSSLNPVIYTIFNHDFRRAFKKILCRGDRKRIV

[4] = Cmax in Sprague-Dawley rat brain at 27.5 mg/kg, ip by UPLC analysis; type: ADME, organism-based; set-up: dose 27.5 mg/kg, route intraperitoneal; method in brief: as §1
[5] = biological target: Sodium channel protein type 5 subunit alpha (Homo sapiens, UniProt Q14524); experiment: Inhibition of human NaV1.5 expressed in HEK293 cells at 1 uM; type: cell-based; settings: hek293, 1 µM
Sequence of Sodium channel protein type 5 subunit alpha (Q14524 whole entry): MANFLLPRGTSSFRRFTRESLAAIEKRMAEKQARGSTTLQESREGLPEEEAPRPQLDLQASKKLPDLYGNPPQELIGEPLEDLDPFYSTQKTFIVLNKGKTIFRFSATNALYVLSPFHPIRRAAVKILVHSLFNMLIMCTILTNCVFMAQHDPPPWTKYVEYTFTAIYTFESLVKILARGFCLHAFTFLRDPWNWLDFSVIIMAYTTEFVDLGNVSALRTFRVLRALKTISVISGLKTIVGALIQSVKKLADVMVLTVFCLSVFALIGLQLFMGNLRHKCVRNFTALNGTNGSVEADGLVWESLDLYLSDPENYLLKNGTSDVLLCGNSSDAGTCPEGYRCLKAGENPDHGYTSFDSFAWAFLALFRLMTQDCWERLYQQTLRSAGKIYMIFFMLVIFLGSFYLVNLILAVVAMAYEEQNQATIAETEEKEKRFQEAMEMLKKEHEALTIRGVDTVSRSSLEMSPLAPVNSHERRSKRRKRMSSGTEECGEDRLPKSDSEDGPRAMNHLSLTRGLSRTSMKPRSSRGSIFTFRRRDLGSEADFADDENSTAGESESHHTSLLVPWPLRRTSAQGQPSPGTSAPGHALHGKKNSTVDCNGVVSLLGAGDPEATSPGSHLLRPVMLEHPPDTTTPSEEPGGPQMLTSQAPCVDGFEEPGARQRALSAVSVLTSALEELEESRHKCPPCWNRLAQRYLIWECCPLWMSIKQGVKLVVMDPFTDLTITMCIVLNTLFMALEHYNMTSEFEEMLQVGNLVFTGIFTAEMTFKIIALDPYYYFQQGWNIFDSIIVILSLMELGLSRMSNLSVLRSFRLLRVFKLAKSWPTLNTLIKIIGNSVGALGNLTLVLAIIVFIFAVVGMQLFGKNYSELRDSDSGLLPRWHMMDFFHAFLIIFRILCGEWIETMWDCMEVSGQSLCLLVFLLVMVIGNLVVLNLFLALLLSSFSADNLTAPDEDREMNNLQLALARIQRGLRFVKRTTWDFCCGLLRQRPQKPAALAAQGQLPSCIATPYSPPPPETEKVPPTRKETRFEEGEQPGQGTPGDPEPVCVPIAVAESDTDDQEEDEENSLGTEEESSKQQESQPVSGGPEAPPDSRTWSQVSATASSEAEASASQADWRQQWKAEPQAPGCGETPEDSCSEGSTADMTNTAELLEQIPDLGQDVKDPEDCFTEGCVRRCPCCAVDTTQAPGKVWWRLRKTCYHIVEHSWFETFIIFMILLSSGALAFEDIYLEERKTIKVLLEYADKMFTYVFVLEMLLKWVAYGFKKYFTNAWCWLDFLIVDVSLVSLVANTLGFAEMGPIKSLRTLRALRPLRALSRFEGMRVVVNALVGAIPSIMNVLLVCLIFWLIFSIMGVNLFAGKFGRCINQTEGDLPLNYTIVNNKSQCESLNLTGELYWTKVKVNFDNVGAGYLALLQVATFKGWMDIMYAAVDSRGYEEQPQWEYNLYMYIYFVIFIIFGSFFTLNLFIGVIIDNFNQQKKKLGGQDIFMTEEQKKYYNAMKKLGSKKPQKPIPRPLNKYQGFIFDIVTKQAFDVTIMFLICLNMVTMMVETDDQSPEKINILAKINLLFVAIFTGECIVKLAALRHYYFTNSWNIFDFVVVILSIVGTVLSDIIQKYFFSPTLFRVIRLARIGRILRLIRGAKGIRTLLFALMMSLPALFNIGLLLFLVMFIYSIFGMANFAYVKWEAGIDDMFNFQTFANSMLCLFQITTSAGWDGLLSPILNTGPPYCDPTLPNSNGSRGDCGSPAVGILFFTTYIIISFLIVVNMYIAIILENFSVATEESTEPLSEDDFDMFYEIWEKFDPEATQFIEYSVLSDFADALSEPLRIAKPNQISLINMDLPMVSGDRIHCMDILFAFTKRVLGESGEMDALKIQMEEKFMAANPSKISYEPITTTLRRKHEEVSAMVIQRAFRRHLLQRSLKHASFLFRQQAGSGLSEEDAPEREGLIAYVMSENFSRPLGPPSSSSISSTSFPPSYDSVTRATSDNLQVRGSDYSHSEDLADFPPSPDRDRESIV

[6] = biological target: T2, Sodium- and chloride-dependent glycine transporter 2 (Homo sapiens, UniProt Q9Y345); experiment: Inhibition of recombinant human GlyT2a expressed in Xenopus laevis oocytes assessed as reduction in channel current by two-electrode voltage clamp electrophysiology; type: cell-based
T2 sequence (Q9Y345 whole entry): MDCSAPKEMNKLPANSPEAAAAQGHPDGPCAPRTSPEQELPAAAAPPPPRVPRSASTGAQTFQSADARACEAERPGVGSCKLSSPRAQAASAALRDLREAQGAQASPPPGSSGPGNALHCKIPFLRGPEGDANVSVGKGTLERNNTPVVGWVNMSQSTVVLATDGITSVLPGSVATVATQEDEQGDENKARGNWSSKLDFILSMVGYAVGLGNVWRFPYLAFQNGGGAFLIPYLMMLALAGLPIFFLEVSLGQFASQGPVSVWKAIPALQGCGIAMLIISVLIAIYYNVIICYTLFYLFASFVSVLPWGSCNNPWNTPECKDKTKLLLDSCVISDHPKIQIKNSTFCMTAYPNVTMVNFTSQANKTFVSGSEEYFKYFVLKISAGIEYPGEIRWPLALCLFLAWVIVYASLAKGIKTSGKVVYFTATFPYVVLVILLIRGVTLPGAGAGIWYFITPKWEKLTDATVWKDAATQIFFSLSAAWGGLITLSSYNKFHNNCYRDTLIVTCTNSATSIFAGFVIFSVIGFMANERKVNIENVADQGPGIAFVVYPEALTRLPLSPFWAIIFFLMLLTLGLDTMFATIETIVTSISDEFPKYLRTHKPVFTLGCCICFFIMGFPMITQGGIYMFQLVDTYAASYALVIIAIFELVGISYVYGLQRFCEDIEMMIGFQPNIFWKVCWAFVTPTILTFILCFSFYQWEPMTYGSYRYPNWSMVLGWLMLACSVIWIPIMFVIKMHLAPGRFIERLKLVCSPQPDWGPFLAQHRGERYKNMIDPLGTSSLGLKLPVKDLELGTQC

## CCCCCCCC/C=C\CCCCCCCC(=O)N[C@H](CCCCN)C(=O)O.Cl
[1]
  Kp at 24 h: 1.1
[2]
  Kp at 1 h: 0.08
[3]
  inhibition: > 50%
[4]
  Cmax: 1850 ng/g
[5]
  inhibition (INH): Not Active
[6]
  IC50: 48.3 nM
